Measurements gathered from unrelated publications.
Compare with care: the assays were run in different laboratories.
Target: Inhibitor of nuclear factor kappa-B kinase subunit alpha (CHUK, Homo sapiens, UniProt O15111)
Sequence (O15111 1-745, as in one of the studies): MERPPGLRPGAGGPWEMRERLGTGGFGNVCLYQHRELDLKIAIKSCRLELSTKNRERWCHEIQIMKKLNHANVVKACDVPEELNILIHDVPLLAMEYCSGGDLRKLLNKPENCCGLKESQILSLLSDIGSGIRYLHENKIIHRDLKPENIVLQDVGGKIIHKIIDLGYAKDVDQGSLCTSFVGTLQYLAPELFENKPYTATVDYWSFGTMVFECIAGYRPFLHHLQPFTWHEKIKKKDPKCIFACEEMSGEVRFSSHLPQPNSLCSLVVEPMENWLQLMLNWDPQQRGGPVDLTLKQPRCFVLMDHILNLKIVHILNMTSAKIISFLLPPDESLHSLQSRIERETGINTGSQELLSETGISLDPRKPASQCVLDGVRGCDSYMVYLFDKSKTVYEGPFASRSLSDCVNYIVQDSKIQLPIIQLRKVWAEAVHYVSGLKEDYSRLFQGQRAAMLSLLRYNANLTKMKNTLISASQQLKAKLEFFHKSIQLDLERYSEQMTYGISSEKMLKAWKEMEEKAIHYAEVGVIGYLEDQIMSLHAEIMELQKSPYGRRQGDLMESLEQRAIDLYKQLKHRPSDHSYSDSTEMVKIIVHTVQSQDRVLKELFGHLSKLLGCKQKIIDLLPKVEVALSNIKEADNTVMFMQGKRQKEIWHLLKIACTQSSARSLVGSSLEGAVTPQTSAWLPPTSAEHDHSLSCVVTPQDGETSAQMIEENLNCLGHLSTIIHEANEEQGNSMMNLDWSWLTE

C[C@@H]1CN(c2ccc3ncc(-c4ccc5[nH]nc(C6CC6)c5c4)n3n2)C[C@H](C)O1  remaining binding (binding, competition with immobilised ligand; 0.5 µM): 85%
N[C@H]1CCN(c2nccc(-c3cnn4ncccc34)n2)C1  remaining binding (binding; 1 µM): 82%
COc1ccc2cc(OCC3(C(=O)O)CN(C(=O)c4ccc(F)cc4)C3)ccc2c1  remaining binding (cell-free assay, competition with immobilised ligand; 1 µM): 100%
N#Cc1ccccc1CSc1nnc2c(n1)[nH]c1ccccc12  remaining binding (binding, competition with immobilised ligand; 10 µM): 100%
F[C@@H]1CCN(c2nccc(-c3cnn4ncccc34)n2)C1  remaining binding (binding; 1 µM): 100%
FC(F)(F)Oc1cccc(-c2cnc3ccc(-c4ccncc4)nn23)c1  remaining binding (cell-free assay, competition with immobilised ligand; 5 µM): 39%
O=C(NCCCN1CCOCC1)c1ccc(Nc2nccc(-c3cc4ccccc4s3)n2)cc1  remaining binding (binding, competition with immobilised ligand; 1 µM): 12%
c1cncc(-c2cccc(Nc3nccc(NC4CCCCC4)n3)c2)c1  remaining binding (binding, competition with immobilised ligand; 10 µM): 87%
C[C@H]1CCN(c2nccc(-c3cnn4ncccc34)n2)C1  remaining binding (binding; 1 µM): 62%
O=C(NC[C@@H]1[C@H]2CN(C(=O)OCc3cc(C(F)(F)F)cc(C(F)(F)F)c3)C[C@@H]12)c1ccc2[nH]nnc2c1  remaining binding (cell-free assay, competition with immobilised ligand; 1 µM): 100%
CN(CCCC(F)(F)F)c1nccc(-c2cnn3ncccc23)n1  remaining binding (binding; 1 µM): 99%
O=C(NCC1CCOCC1)c1n[nH]cc1NC(=O)c1c(F)cccc1F  remaining binding (binding, competition with immobilised ligand; 1 µM): 86%
O=C(NS(=O)(=O)c1ccc(NCC2CCOCC2)c([N+](=O)[O-])c1)c1ccc(N2CCN(Cc3ccc(C(F)(F)F)cc3-c3ccc(Cl)cc3)CC2)cc1Oc1cnc2[nH]ccc2c1  remaining binding (cell-free assay, competition with immobilised ligand; 1 µM): 81%
c1cnn2ncc(-c3ccnc(N4CCC45COC5)n3)c2c1  remaining binding (binding; 1 µM): 35%
C[C@@H](c1ccc(-n2cnc3c(N)ncnc32)cc1)N1CCc2nn(C)c(Cc3ccccc3)c2C1=O  remaining binding (binding, competition with immobilised ligand; 0.1 µM): 80%
C[C@@H](c1cccc(C#N)c1)n1cc(Cl)cc(C(N)=O)c1=N  remaining binding (cell-free assay, competition with immobilised ligand; 1 µM): 100%
Cc1cnn2ncc(-c3ccnc(N(C)C)n3)c2c1  remaining binding (binding; 1 µM): 69%
Cn1cc(Cl)c2c(Oc3c(F)cc(Nc4cc(Cl)nc(N)n4)cc3F)ccnc21  remaining binding (cell-free assay, competition with immobilised ligand; 0.1 µM): 85%
COc1ccnn2ncc(-c3ccnc(N(C)C)n3)c12  remaining binding (binding; 1 µM): 71%
Nc1c(C(=O)NCc2ccc(C(=O)NCCCC3CCCCC3)cc2)cnn1-c1ccccc1  remaining binding (cell-free assay, competition with immobilised ligand; 0.1 µM): 100%
O=C(c1ccc(Nc2nccc(-c3cc4ccccc4s3)n2)cc1)N1CCC(N2CCCC2)CC1  remaining binding (binding, competition with immobilised ligand; 1 µM): 0.2%
CCC(=O)N[C@H]1CC[C@@H](C(=O)N(C)c2ccc(-c3nc4ccccc4o3)cc2)C1  remaining binding (cell-free assay, competition with immobilised ligand; 1 µM): 100%
O=C(c1ccc(Nc2ncc(Cl)c(-c3ccc(Cl)s3)n2)cc1)N1CCC(N2CCCC2)CC1  remaining binding (binding, competition with immobilised ligand; 1 µM): 2.9%
C[C@@]1(Cc2ccc(C#N)cc2)C(=O)N(c2cc(Cl)cc(Cl)c2)c2ncc(C(=O)NC3(c4nc(C5CCC5)no4)CC3)n21  remaining binding (cell-free assay, competition with immobilised ligand; 1 µM): 100%
CNC(=O)[C@@H]1CC[C@@H](n2c(-c3ccc4cnccc4c3)nc3ccc(C(=O)NCc4cccc(C(N)=O)c4)cc32)C1  remaining binding (binding, competition with immobilised ligand; 1 µM): 100%
